Measurements taken from ChEMBL document CHEMBL4184148 (Bioorg Med Chem Lett, 2017).

Legend:
[1] = target: Serine/threonine-protein kinase Nek10 (Homo sapiens) (UniProt Q6ZWH5); test: Binding affinity to wild-type human partial length NEK10 (L488 to R809 residues) expressed in HEK293 cells at 1 uM by Kinomescan method relative to control; format: cell-based
[2] = target: Epidermal growth factor receptor (Homo sapiens) (UniProt P00533); test: Binding affinity to human partial length EGFR E746-A750del mutant expressed in Escherichia coli BL21 at 1 uM by Kinomescan method relative to control
[3] = target: Calcium/calmodulin-dependent protein kinase type 1G (Homo sapiens) (UniProt Q96NX5); test: Binding affinity to wild-type human partial length CAMK1G (M1 to A342 residues) expressed in Escherichia coli BL21 at 1 uM by Kinomescan method relative to control
[4] = tested on: Leucine-rich repeat serine/threonine-protein kinase 2 (Homo sapiens), Q5S007 [G2019S]; test: Binding affinity to human partial length LRRK2 G2019S mutant (H970 to E2527 residues) expressed in HEK293 cells at 1 uM by Kinomescan method relative to control; format: cell-based
[5] = target: Serine/threonine-protein kinase WNK1 (Homo sapiens) (UniProt Q9H4A3); test: Binding affinity to wild-type human partial length WNK1 (Q194 to A490 residues) expressed in HEK293 cells at 1 uM by Kinomescan method relative to control; format: cell-based
[6] = target: Membrane-associated tyrosine- and threonine-specific cdc2-inhibitory kinase (Homo sapiens) (UniProt Q99640); test: Binding affinity to wild-type human partial length PKMYT1 (A88 to G366 residues) expressed in Escherichia coli BL21 at 1 uM by Kinomescan method relative to control
[7] = target: Tyrosine-protein kinase ABL2 (Homo sapiens) (UniProt P42684); test: Binding affinity to wild-type human ABL2 (A248 to G542 residues) expressed in Escherichia coli BL21 at 1 uM by Kinomescan method relative to control
[8] = target: Tyrosine-protein kinase Fer (Homo sapiens) (UniProt P16591); test: Binding affinity to wild-type human partial length FER (S542 to T822 residues) expressed in Escherichia coli BL21 at 1 uM by Kinomescan method relative to control
[9] = target: Serine/threonine-protein kinase 17B (Homo sapiens) (UniProt O94768); test: Binding affinity to wild-type human full length DRAK2 (M1 to C372 residues) expressed in Escherichia coli BL21 at 1 uM by Kinomescan method relative to control
How it was run: (§1)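 Run as one kinome-wide competition binding panel with each compound at a single fixed concentration. Results were plotted as a kinome-wide selectivity map.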

[10] = target: Serine/threonine-protein kinase haspin (Homo sapiens) (UniProt Q8TF76); test: Binding affinity to wild-type human partial length HASPIN (I452 to K798 residues) expressed in HEK293 cells at 1 uM by Kinomescan method relative to control; format: cell-based
[11] = tested on: Receptor-type tyrosine-protein kinase FLT3 (Homo sapiens), P36888 [UNDEFINED MUTATION]; test: Binding affinity to human partial length FLT3 ITD/F691L double mutant expressed in Escherichia coli BL21 at 1 uM by Kinomescan method relative to control
[12] = target: Megakaryocyte-associated tyrosine-protein kinase (Homo sapiens) (UniProt P42679); test: Binding affinity to wild-type human full length CTK (M43 to P508 residues) expressed in HEK293 cells at 1 uM by Kinomescan method relative to control; format: cell-based; how it was run: as §1
[13] = target: Serine/threonine-protein kinase 10 (Homo sapiens) (UniProt O94804); test: Binding affinity to wild-type human partial length LOK (E16 to V314 residues) expressed in Escherichia coli BL21 at 1 uM by Kinomescan method relative to control
[14] = target: Serine/threonine-protein kinase BRSK2 (Homo sapiens) (UniProt Q8IWQ3); test: Binding affinity to wild-type human full length BRSK2 (M1 to L674 residues) expressed in Escherichia coli BL21 at 1 uM by Kinomescan method relative to control
[15] = target: Uncharacterized serine/threonine-protein kinase SBK3 (Homo sapiens) (UniProt P0C264); test: Binding affinity to wild-type human partial length SgK110 (L22 to R329 residues) expressed in Escherichia coli BL21 at 1 uM by Kinomescan method relative to control
[16] = tested on: Receptor-type tyrosine-protein kinase FLT3 (Homo sapiens), P36888 [D835V]; test: Binding affinity to human partial length FLT3 D835V mutant (V592 to Y969 residues) expressed in Escherichia coli BL21 at 1 uM by Kinomescan method relative to control
[17] = target: Serine/threonine-protein kinase DCLK1 (Homo sapiens) (UniProt O15075); test: Binding affinity to wild-type human partial length DCAMKL1 (L270 to A662 residues) expressed in HEK293 cells at 1 uM by Kinomescan method relative to control; format: cell-based
[18] = target: Serine/threonine-protein kinase Nek5 (Homo sapiens) (UniProt Q6P3R8); test: Binding affinity to wild-type human partial length NEK5 (M1 to M279 residues) expressed in Escherichia coli BL21 at 1 uM by Kinomescan method relative to control
[19] = target: Protein kinase C epsilon type (Homo sapiens) (UniProt Q02156); test: Binding affinity to wild-type human partial length PRKCE (A378 to P737 residues) expressed in HEK293 cells at 1 uM by Kinomescan method relative to control; format: cell-based
[20] = tested on: Fibroblast growth factor receptor 3 (Homo sapiens), P22607 [G697C]; test: Binding affinity to human partial length FGFR3 G697C mutant (R442 to S771 residues) expressed in Escherichia coli BL21 at 1 uM by Kinomescan method relative to control
[21] = target: Homeodomain-interacting protein kinase 3 (Homo sapiens) (UniProt Q9H422); test: Binding affinity to wild-type human partial length HIPK3 (M153 to N562 residues) expressed in HEK293 cells at 1 uM by Kinomescan method relative to control; format: cell-based
[22] = target: Tyrosine-protein kinase Lyn (Homo sapiens) (UniProt P07948); test: Binding affinity to wild-type human partial length LYN (C219 to Q511 residues) expressed in Escherichia coli BL21 at 1 uM by Kinomescan method relative to control
[23] = target: Serine/threonine-protein kinase RIO1 (Homo sapiens) (UniProt Q9BRS2); test: Binding affinity to wild-type human full length RIOK1 (M1 to K568 residues) expressed in Escherichia coli BL21 at 1 uM by Kinomescan method relative to control
[24] = target: Protein-tyrosine kinase 2-beta (Homo sapiens) (UniProt Q14289); test: Binding affinity to wild-type human full length PYK2 (M1 to E967 residues) expressed in Escherichia coli BL21 at 1 uM by Kinomescan method relative to control
How it was run: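 Kinome-wide competition binding panel run by an outside provider, with each compound tested at a single concentration. Activity is read against the kinase panel.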

[25] = target: Mitogen-activated protein kinase kinase kinase 1 (Homo sapiens) (UniProt Q13233); test: Binding affinity to wild-type human partial length MAP3K1 (L1202 to W1512 residues) expressed in HEK293 cells at 1 uM by Kinomescan method relative to control; format: cell-based

Sequence of Tyrosine-protein kinase Lyn (Homo sapiens) (P07948 2-512 limits assumed): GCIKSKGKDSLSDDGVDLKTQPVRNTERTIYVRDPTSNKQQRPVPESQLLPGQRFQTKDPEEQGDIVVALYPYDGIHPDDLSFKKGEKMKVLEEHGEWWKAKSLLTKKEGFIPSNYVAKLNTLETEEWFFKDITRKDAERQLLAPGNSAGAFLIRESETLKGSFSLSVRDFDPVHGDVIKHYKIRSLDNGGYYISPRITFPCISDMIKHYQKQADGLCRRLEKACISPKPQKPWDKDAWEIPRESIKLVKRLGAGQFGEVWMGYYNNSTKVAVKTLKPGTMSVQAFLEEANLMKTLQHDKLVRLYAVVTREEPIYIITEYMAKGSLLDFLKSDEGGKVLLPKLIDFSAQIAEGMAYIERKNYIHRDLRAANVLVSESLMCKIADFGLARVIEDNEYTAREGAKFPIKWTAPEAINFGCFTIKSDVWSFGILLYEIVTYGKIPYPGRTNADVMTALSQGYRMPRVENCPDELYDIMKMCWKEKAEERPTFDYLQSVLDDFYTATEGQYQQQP
Sequence of Epidermal growth factor receptor (Homo sapiens) (P00533 whole entry, the tested form may be a part): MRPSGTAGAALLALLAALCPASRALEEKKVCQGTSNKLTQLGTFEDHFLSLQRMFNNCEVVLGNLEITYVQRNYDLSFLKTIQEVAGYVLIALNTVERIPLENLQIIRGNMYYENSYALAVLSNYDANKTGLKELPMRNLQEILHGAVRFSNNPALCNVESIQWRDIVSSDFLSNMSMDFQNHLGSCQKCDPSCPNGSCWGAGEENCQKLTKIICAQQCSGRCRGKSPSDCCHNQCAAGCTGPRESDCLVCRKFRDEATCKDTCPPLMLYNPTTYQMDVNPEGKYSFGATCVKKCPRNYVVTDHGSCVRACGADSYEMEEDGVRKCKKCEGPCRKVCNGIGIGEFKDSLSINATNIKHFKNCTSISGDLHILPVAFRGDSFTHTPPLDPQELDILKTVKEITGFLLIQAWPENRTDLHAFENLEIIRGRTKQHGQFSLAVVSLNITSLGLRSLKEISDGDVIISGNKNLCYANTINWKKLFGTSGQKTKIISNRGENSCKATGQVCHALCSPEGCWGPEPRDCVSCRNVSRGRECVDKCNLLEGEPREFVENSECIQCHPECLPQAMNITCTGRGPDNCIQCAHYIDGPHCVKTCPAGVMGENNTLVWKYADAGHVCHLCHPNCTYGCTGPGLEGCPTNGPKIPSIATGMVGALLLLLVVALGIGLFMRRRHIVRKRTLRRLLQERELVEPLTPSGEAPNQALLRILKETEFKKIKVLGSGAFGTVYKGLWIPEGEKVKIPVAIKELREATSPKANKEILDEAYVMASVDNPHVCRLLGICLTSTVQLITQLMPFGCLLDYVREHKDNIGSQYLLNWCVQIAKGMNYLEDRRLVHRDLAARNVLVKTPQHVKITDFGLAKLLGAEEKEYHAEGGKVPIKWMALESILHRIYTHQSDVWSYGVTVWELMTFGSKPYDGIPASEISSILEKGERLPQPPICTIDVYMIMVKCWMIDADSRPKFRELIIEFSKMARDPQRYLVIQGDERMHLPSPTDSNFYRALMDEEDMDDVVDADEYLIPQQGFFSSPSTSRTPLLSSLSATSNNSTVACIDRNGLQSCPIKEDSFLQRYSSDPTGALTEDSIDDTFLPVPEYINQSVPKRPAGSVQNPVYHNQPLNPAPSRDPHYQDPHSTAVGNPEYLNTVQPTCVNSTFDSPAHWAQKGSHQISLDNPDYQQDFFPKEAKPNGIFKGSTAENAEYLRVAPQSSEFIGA
Sequence of Tyrosine-protein kinase Fer (Homo sapiens) (P16591 whole entry, looked up, the tested form may be a part): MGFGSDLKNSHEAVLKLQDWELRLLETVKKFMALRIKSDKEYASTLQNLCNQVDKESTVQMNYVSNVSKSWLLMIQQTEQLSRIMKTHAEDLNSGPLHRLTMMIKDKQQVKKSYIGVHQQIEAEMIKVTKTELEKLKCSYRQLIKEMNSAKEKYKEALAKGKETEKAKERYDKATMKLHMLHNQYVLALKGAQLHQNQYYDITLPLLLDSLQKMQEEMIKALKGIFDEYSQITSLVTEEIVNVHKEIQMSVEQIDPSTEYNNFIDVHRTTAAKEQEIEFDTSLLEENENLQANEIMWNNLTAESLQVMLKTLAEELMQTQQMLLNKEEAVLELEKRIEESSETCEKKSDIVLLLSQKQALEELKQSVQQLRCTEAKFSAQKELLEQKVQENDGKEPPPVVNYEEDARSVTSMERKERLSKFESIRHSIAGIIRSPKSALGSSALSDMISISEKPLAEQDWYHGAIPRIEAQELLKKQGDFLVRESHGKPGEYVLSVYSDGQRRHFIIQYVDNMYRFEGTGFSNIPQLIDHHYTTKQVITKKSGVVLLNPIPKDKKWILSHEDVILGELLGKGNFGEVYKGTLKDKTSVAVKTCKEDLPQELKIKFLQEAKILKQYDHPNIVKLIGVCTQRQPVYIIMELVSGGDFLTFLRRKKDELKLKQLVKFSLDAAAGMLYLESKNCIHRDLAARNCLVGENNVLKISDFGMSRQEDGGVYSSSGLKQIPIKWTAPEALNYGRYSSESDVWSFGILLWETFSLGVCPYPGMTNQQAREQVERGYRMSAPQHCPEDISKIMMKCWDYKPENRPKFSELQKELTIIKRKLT
Sequence of Serine/threonine-protein kinase 17B (Homo sapiens) (O94768 whole entry, the tested form may be a part): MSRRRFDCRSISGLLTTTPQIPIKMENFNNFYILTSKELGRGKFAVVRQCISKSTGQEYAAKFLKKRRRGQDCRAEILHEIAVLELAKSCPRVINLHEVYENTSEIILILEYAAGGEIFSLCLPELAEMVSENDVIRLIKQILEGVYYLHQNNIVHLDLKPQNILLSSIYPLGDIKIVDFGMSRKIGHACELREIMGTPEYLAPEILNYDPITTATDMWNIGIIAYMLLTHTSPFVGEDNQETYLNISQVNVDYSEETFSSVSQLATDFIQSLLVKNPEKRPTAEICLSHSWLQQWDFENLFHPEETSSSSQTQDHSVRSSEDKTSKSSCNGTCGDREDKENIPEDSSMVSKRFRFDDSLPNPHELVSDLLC
Sequence of Megakaryocyte-associated tyrosine-protein kinase (Homo sapiens) (P42679 whole entry, the tested form may be a part): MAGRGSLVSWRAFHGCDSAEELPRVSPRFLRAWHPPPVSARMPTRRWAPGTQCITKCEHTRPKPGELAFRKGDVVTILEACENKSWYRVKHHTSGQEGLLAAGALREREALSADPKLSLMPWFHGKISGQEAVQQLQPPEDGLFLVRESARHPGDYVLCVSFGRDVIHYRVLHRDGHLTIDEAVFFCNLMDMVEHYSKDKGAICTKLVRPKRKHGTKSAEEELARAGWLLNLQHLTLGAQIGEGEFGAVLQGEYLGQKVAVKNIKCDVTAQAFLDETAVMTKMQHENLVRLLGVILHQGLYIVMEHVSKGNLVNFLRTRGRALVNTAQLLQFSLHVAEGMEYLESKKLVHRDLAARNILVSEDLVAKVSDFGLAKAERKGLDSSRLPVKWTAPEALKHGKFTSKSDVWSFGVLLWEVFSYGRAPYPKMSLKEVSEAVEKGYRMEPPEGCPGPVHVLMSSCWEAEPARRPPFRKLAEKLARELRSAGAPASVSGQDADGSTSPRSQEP
Sequence of Serine/threonine-protein kinase Nek10 (Homo sapiens) (Q6ZWH5 whole entry, the tested form may be a part): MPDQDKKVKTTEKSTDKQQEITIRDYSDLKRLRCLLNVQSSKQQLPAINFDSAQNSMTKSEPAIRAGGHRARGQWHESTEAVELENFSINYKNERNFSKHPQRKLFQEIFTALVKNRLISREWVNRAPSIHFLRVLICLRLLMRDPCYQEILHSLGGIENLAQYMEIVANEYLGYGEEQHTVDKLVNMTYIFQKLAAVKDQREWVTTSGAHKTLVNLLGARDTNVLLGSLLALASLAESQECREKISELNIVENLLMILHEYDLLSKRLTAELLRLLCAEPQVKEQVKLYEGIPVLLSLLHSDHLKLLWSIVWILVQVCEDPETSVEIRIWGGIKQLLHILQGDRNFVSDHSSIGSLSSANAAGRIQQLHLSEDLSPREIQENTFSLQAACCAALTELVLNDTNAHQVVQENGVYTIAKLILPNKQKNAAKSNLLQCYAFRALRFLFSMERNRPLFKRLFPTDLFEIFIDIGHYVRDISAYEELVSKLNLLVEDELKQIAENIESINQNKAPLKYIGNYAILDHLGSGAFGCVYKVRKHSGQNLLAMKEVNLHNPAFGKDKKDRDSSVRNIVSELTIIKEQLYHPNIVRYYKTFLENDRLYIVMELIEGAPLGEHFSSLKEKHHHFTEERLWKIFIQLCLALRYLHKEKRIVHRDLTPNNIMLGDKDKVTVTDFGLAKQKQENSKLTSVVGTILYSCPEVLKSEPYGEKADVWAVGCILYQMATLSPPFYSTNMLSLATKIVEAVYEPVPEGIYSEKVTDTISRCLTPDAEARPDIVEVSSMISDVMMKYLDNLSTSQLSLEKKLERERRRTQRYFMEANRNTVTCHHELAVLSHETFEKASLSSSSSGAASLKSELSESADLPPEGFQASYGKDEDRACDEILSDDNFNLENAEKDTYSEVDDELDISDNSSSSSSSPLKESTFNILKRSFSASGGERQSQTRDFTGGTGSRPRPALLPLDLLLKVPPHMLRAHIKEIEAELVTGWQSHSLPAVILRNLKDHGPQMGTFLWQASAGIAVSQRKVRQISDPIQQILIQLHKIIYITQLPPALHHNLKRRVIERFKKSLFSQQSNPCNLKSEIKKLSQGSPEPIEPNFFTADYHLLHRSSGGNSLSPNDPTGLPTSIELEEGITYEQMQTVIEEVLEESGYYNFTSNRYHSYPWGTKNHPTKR
Sequence of Calcium/calmodulin-dependent protein kinase type 1G (Homo sapiens) (Q96NX5 whole entry, the tested form may be a part): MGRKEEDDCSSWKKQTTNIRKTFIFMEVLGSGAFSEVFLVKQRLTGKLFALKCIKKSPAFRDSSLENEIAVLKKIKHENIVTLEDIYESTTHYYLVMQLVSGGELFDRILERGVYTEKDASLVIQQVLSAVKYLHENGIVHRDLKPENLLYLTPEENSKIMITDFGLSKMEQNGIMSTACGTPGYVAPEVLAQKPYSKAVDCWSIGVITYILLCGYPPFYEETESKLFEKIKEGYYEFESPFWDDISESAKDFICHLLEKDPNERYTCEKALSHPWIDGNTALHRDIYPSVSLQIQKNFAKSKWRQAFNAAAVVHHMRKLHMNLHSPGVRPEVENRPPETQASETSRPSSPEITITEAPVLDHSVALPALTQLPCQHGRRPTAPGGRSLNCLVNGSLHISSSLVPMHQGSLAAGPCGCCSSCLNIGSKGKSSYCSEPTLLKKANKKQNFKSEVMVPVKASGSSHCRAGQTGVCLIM

| SMILES | Activity [1] [%] | Activity [2] [%] | Activity [3] [%] | Activity [4] [%] | Activity [5] [%] | Activity [6] [%] | Activity [7] [%] | Activity [8] [%] | Activity [9] [%] | Activity [10] [%] | Activity [11] [%] | Activity [12] [%] | Activity [13] [%] | Activity [14] [%] | Activity [15] [%] | Activity [16] [%] | Activity [17] [%] | Activity [18] [%] | Activity [19] [%] | Activity [20] [%] | other results |
| --- | --- | --- | --- | --- | --- | --- | --- | --- | --- | --- | --- | --- | --- | --- | --- | --- | --- | --- | --- | --- | --- |
| C=CC(=O)Nc1ccc(C(=O)Nc2ccc(Nc3ncc4c(n3)N(C)c3ccc(C)cc3C(=O)N4C)cc2)cc1 | 85 | 100 | 100 | 99 | 100 | 96 | 95 | 78 | 87 | 100 | 100 | 100 | 100 | 98 | 93 | 90 | 78 | 100 | 87 | 93 | Activity [21]: 95%; Activity [22]: 97%; Activity [23]: 84%; Activity [24]: 97%; Activity [25]: 83% |
| CCC(=O)Nc1ccc(C(=O)Nc2ccc(Nc3ncc4c(n3)N(C)c3ccc(C)cc3C(=O)N4C)cc2)cc1 | 85 | 91 | 100 | 100 | 100 | 86 | 78 | 85 | 100 | 100 | 68 | 95 | 78 | 88 | 70 | 86 | 72 | 86 | 100 | 95 | Activity [21]: 67%; Activity [22]: 97%; Activity [23]: 68%; Activity [24]: 95%; Activity [25]: 76% |
